ChEMBL document CHEMBL1140385, “Synthesis and antibacterial activity of 3-substituted-6-(3-ethyl-4-methylanilino)uracils” (J Med Chem, 2005)
In brackets after ≈: the same amount, converted by molar mass.

Key:
[1] = tested on: Enterococcus faecalis; assay: In vitro minimum inhibitory concentration against Enterococcus faecalis upon incubation at 37 degree C for 16 to 24 hr by dissolving in DMSO (1%); assay type: functional
In short: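 Log-phase E. faecalis was grown in brain-heart infusion broth and seeded at (3-7) × 10^5 CFU/mL. Duplicate 2-fold dilutions ran from 20 to 1.25 µg/mL, final 1% DMSO. After 16-24 h at 37 °C with shaking, OD600 was read.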

[2] = tested on: Staphylococcus aureus; assay: In vitro minimum inhibitory concentration against Staphylococcus aureus upon incubation at 37 degree C for 16 to 24 hr by dissolving in DMSO (1%); assay type: functional
[3] = tested on: Enterococcus faecium; assay: In vitro minimum inhibitory concentration against Vancomycin resistant Enterococci faecium upon incubation at 37 degree C for 16 to 24 hr by dissolving in DMSO (1%); assay type: functional
In short: (§1)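 Broth microdilution (modified NCCLS M7-A4). Enterococci grown to log phase in brain-heart infusion broth, seeded at (3-7) × 10⁵ CFU/mL. Compounds 2-fold diluted from DMSO stocks, 20 to 1.25 µg/mL, final 1% DMSO, in duplicate. Incubated 37 °C, 16-24 h, with shaking. OD600 read.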

[4] = tested on: Bacillus subtilis; assay: In vitro minimum inhibitory concentration against Bacillus subtilis upon incubation at 37 degree C for 16 to 24 h; assay type: functional
[5] = tested on: Enterococcus faecium; assay: In vitro minimum inhibitory concentration against Enterococcus fecium upon incubation at 37 degree C for 16 to 24 hr by dissolving in DMSO (1%); assay type: functional; in short: as §1
[6] = tested on: Staphylococcus aureus; assay: In vitro minimum inhibitory concentration against Staphylococcus aureus (Smith) upon incubation at 37 degree C for 16 to 24 hr by dissolving in DMSO (1%); assay type: functional
[7] = molecular target: DNA polymerase III PolC-type (Bacillus subtilis (strain 168), UniProt P13267); assay: Inhibitory concentration against Bacillus subtilis DNA polymerase IIIC using [3H]dTMP 250 pM (30 degree C for 10 min)
Sequence of DNA polymerase III PolC-type (P13267 whole entry, the tested form may be a part): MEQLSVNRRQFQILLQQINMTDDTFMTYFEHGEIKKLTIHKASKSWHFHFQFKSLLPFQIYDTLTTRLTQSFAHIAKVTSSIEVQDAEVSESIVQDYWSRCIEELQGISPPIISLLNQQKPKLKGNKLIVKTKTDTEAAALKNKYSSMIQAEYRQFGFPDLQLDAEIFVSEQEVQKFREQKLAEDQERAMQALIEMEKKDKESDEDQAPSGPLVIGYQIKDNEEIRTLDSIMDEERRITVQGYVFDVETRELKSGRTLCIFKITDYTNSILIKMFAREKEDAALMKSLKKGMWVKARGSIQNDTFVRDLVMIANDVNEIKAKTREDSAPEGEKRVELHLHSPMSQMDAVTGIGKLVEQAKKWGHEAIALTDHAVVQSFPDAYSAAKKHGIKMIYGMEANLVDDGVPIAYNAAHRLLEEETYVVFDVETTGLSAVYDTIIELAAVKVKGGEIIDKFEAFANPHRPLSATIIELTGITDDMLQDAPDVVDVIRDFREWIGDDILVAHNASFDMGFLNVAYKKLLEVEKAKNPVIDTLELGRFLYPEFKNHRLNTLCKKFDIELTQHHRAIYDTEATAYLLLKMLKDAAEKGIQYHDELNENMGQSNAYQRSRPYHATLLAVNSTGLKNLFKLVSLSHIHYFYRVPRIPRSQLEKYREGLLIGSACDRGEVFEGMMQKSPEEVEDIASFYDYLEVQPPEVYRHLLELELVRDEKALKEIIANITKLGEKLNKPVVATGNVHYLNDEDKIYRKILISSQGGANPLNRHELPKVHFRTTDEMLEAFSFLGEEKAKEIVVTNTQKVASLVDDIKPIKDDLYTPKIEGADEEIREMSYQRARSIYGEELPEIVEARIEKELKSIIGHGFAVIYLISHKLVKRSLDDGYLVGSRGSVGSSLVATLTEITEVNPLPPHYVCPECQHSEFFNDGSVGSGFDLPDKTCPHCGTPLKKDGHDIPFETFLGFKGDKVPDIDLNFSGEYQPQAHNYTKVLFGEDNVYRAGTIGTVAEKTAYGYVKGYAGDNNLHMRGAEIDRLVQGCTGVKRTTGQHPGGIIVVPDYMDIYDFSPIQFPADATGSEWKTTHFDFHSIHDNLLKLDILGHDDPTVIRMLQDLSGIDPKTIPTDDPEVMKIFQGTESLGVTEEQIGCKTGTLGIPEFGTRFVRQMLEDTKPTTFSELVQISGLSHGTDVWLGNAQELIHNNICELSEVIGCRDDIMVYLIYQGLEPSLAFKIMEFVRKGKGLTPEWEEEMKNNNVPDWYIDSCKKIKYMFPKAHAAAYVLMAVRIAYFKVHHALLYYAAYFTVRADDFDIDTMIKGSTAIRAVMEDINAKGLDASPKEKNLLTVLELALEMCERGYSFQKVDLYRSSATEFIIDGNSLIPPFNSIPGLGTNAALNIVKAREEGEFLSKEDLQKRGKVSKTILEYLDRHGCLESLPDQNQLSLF
In short: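 Homogeneous recombinant B. subtilis pol IIIC, 0.025-0.06 units, acted on activated calf thymus DNA with Mg2+, DTT, glycerol, dATP, dCTP, dTTP and [3H]dTTP, without dGTP. Compounds were serially diluted from DMSO. Reactions ran 10 min at 30 °C, were stopped with TCA-pyrophosphate, and the filter-collected precipitate was scintillation counted. Apparent Ki was read directly from this truncated assay; average standard deviation ±44%.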

[8] = tested on: Staphylococcus aureus; assay: In vitro minimum inhibitory concentration against Methicillin-resistant Staphylococcus aureus upon incubation at 37 degree C for 16 to 24 hr by dissolving in DMSO (1%); assay type: functional
In short: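 Broth microdilution (modified NCCLS M7-A4). Staphylococci grown to log phase in Luria broth, seeded at (3-7) × 10⁵ CFU/mL. Compounds 2-fold diluted from DMSO stocks, 20 to 1.25 µg/mL, final 1% DMSO, in duplicate. Incubated 37 °C, 16-24 h, with shaking. OD600 read.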

[9] = tested on: Staphylococcus aureus; assay: Serum effect on MIC against Staphylococcus aureus (Smith) as ratio of MIC value in presence and absence of 50% fetal calf serum; assay type: functional
In short: (§2)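 Broth microdilution MIC was repeated with 50% fetal calf serum added to the growth medium (LB for S. aureus, brain-heart infusion broth for E. faecalis). The inoculum was (3-7) × 10^5 CFU/mL in 1% DMSO, incubated at 37 °C for 16-24 h, and read by OD600. The serum effect is the MIC with serum relative to the MIC without serum.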

[10] = tested on: Enterococcus faecalis; assay: Serum effect on MIC of compound was measured against Enterococcus faecalis as ratio of MIC value in presence and absence of 50% fetal calf serum; assay type: functional; in short: as §2
[11] = tested on: Staphylococcus aureus; assay: Effect on survival of staphylococcus aureus (Smith) ip-infected mice at a concentration 10 mg/kg; assay type: functional
In short: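 Male pathogen-free Swiss-Webster mice (20-24 g), groups of five, infected ip with ca. 10⁸ CFU log-phase S. aureus Smith (grown 37 °C in LB, washed, in 0.5 mL LB). Single ip dose 15 min post-infection, in 10% DMSO/peanut oil or PBS. Survivors counted at 72 h post-infection.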

| SMILES | MIC [1] [µg/mL] | MIC [2] [µg/mL] | MIC [3] [µg/mL] | MIC [4] [µg/mL] | MIC [5] [µg/mL] | MIC [6] [µg/mL] | Ki [7] [nM] | MIC [8] [µg/mL] | MIC+/MIC- [9] | MIC+/MIC- [10] | Activity [11] |
| --- | --- | --- | --- | --- | --- | --- | --- | --- | --- | --- | --- |
| CCc1cc(Nc2cc(=O)n(CCOC(C)=O)c(=O)[nH]2)ccc1C | 5 (≈ 15.1 µM) | 5 (≈ 15.1 µM) | 5 (≈ 15.1 µM) | 1.25 (≈ 3.77 µM) | 5 (≈ 15.1 µM) | 3.75 (≈ 11.3 µM) | 120 | 5 (≈ 15.1 µM) |  |  |  |
| CCc1cc(Nc2cc(=O)n(CCOC)c(=O)[nH]2)ccc1C | 5 (≈ 16.5 µM) | 2.5 (≈ 8.24 µM) | 2.5 (≈ 8.24 µM) | < 1.25 | 2.5 (≈ 8.24 µM) | 2.5 (≈ 8.24 µM) | 127 | 5 (≈ 16.5 µM) | 6.9 |  |  |
| CCc1cc(Nc2cc(=O)n(CCOCCOc3ccccc3)c(=O)[nH]2)ccc1C | 5 (≈ 12.2 µM) | 20 (≈ 48.8 µM) | 5 (≈ 12.2 µM) | < 1.25 | 2.5 (≈ 6.11 µM) | 20 (≈ 48.8 µM) | 56 | 20 (≈ 48.8 µM) | >5.6 |  |  |
| CCn1cc(C(=O)O)c(=O)c2cc(F)c(N3CCNCC3)cc21 [NORFLOXACIN] | 2.5 (≈ 7.83 µM) | 0.625 (≈ 1.96 µM) | 80 (≈ 251 µM) | 0.313 (≈ 0.98 µM) | 10 (≈ 31.3 µM) | 0.156 (≈ 0.489 µM) |  | 40 (≈ 125 µM) | 0.4 | 2.2 |  |
| CCc1cc(Nc2cc(=O)n(CCCCN(CCO)CCO)c(=O)[nH]2)ccc1C | > 20 | > 20 |  | > 20 | > 20 | > 20 | 21 |  |  |  |  |
| CCc1cc(Nc2cc(=O)n(CCO)c(=O)[nH]2)ccc1C | 10 (≈ 34.6 µM) | 5 (≈ 17.3 µM) | 5 (≈ 17.3 µM) | < 1.25 | 5 (≈ 17.3 µM) | 5 (≈ 17.3 µM) |  | 10 (≈ 34.6 µM) |  |  |  |
| CCc1cc(Nc2cc(=O)n(CCOCCO)c(=O)[nH]2)ccc1C | 5 (≈ 15 µM) |  | 2.5 (≈ 7.5 µM) |  | 5 (≈ 15 µM) | 5 (≈ 15 µM) |  | 10 (≈ 30 µM) | 7.5 |  | 4 |
| CCc1cc(Nc2cc(=O)n(CCOCCOC)c(=O)[nH]2)ccc1C | 5 (≈ 14.4 µM) | 5 (≈ 14.4 µM) | 5 (≈ 14.4 µM) |  | 5 (≈ 14.4 µM) |  |  | 5 (≈ 14.4 µM) | 5.5 |  | 2 |
| CCc1cc(Nc2cc(=O)n(CCCC#N)c(=O)[nH]2)ccc1C | 5 (≈ 16 µM) | 5 (≈ 16 µM) | 5 (≈ 16 µM) |  | 5 (≈ 16 µM) |  |  | 5 (≈ 16 µM) | 5.4 |  | 2 |
| O=C(O)c1cn(C2CC2)c2cc(N3CCNCC3)c(F)cc2c1=O [CIPROFLOXACIN] |  | 0.156 (≈ 0.471 µM) | 20 (≈ 60.4 µM) | 0.078 (≈ 0.235 µM) | 5 (≈ 15.1 µM) | 0.078 (≈ 0.235 µM) |  | > 20 |  |  |  |
| CCc1cc(Nc2cc(=O)n(CCCN3CCOCC3)c(=O)[nH]2)ccc1C | 10 (≈ 26.8 µM) |  | 5 (≈ 13.4 µM) |  | 5 (≈ 13.4 µM) | 10 (≈ 26.8 µM) |  | 10 (≈ 26.8 µM) | 2.9 | 1.6 |  |
| CCc1cc(Nc2cc(=O)n(CCCO)c(=O)[nH]2)ccc1C | 5 (≈ 16.5 µM) | 2.5 (≈ 8.24 µM) | 2.5 (≈ 8.24 µM) | < 1.25 | 2.5 (≈ 8.24 µM) | 5 (≈ 16.5 µM) | 130 | 5 (≈ 16.5 µM) | 5.6 |  |  |
| CCc1cc(Nc2cc(=O)n(CCCCCCCCCO)c(=O)[nH]2)ccc1C | 2.5 (≈ 6.45 µM) | 20 (≈ 51.6 µM) | 2.5 (≈ 6.45 µM) | < 1.25 | 2.5 (≈ 6.45 µM) | 2.5 (≈ 6.45 µM) | 87 | 20 (≈ 51.6 µM) | >32 |  |  |
